# Compound activity deposited in PubChem by several laboratories.
# UBC13 polyUb: inhibitors of human UBC13 polyubiquitin chain formation; TR-FRET; P61088; 0.47% of 330,000 active; inhibition, % at 20 µM; in the data active = inhibition above about 45%, passing the limit was not always enough
# Apaf-1 inh: inhibitors of human Apaf-1 apoptosome | O14727 | reconstituted apoptosome caspase-3 activity, DEVD-Rh110 fluorescence | inhibition, % at 20 µM | 0.71% of 330,000 active | AID 489030; active = inhibition of at least 40% at 20 µM;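 note: plate controls were DMSO wells for no effect and DEVD-CHO caspase inhibitor wells for full effect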
#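 Medium: Hepes buffer, pH 7.5 / System: biochemical Apaf-1 apoptosome reconstitution / Measured by: Rh110 fluorescence, excitation 480 nm, emission 540 nm / Times: compound with Apaf-1, dATP, procaspase-3 30 min, then 50 min reaction, room temperature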
# EBNA-1 inh: blocks EBNA-1 binding to DNA. EBNA-1 DNA binding, fluorescence polarization. inhibition, % at 14.8 µM. 0.34% of 300,000 active; in the data active = inhibition above about 28%
# PREPL inhibitor: inhibitors of human prolyl oligopeptidase-like enzyme PREPL. recombinant PREPL, fluorescence polarization activity-based probe. inhibition, % at 5.96 µM. 0.68% of 320,000 active. AID 2751; in the data active = inhibition above about 43%;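 note: 0% = enzyme with DMSO and 100% = wells lacking enzyme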
# Target sequence (Q4J6C6 whole entry, looked up): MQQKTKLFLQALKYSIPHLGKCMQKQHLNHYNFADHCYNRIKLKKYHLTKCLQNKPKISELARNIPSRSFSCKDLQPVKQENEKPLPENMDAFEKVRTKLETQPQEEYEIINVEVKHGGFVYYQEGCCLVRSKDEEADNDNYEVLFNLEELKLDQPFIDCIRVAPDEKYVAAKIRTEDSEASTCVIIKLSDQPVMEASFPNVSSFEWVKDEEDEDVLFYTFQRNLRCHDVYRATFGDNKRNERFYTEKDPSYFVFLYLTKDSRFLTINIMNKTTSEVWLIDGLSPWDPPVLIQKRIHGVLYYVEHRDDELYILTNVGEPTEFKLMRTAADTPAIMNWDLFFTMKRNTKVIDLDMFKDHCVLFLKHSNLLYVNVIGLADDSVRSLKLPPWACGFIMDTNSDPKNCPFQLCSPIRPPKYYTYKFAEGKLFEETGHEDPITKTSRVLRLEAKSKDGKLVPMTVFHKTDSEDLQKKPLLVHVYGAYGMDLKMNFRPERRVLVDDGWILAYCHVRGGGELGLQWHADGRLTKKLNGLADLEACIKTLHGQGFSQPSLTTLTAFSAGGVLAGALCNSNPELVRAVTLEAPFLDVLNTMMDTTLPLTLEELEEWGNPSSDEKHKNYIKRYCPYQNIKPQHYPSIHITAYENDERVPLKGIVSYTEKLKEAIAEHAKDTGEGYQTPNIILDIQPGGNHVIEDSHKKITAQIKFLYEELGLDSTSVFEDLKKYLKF
# ZTA counter: ZTA (EBV) inhibition in EBNA-1 counter-screen; ZTA-DNA binding, fluorescence polarization; AID 2234; inhibition, % at 11 µM; 0.15% of 320,000 active; in the data active = inhibition above about 33%
# ZTA inh confirm: confirmation of Epstein-Barr virus ZTA DNA binding inhibitors. shares compounds with ZTA counter. Zta-ZRE DNA binding, fluorescence polarization. inhibition, % at 11.1 µM. 30% of 320 active. AID 2361;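 active = mean inhibition across triplicate runs above the hit threshold derived for the original primary screen, cut at about 33% in these data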;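 note: 0% = Zta with DMSO and 100% = wells lacking Zta protein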
# EBNA-1 counter: blocks EBNA-1 DNA binding in ZTA counter-screen. 320 tested, under 10 active. AID 2362. inhibition, % at 14.8 µM. shares compounds with ZTA counter. fluorescence polarization; call rule not given here
# An asterisk follows results filed as active; . = not tested or not shown; + = active, no number; ! = a repeat was not active. Only some compounds are listed: those with a hit (about 1.7% of all), similar ones and a draw of the others.
SMILES,UBC13 polyUb,Apaf-1 inh,EBNA-1 inh,PREPL inhibitor,ZTA counter,ZTA inh confirm,EBNA-1 counter
Cn1c(CCN2CCN(c3ccccn3)CC2)nc2cc(NC(=O)COc3ccc([N+](=O)[O-])cc3)ccc21,5.3,0.7,1.9,8.0,38.3*,21.0,-0.6
Clc1cccc(/C=N/Nc2ncnc3ccccc23)c1,-2.8,27.7,13.5,40.0,13.2,.,.
CCCCCCCN1C=CC(=O)CC1,-6.7,7.4,2.9,8.6,-8.1,.,.
N#C/C(=C/c1ccc(-c2cc(C(=O)O)cc(C(=O)O)c2)o1)c1nc2ccccc2s1,-69.6,35.2,-5.3,-0.4,61.0*,25.0,-1.2
OC(CNCCC1C=Nc2ccccc21)Cn1c2ccc(Cl)cc2c2cc(Cl)ccc21 (stereo not given),.,.,5.8,-31.0,52.5*,51.4*,2.6
CCOC(=O)c1c(NC(=O)CSc2ncn[nH]2)sc(C(C)=O)c1C,-12.0,-0.5,-8.5,0.8,9.5,.,.
CCOC(=O)c1nc(NCc2ccccc2C)c2ccccc2n1,-13.8,-0.1,2.1,-10.2,-2.4,.,.
Cc1ccccc1OCc1nc2ccccc2c(=O)n1/N=C/c1cn[nH]c1-c1ccccc1,-3.7,5.7,0.8,-37.7,-13.5,.,.
Cn1nnnc1Sc1ncnc2scc(-c3cc4ccccc4o3)c12,0.6,7.4,.,-27.6,37.7*,30.1,-9.0
CC1CCN(C(=O)COC(=O)c2n[nH]c(=O)c3ccccc23)CC1,1.2,-1.9,.,-9.9,35.6*,-0.8,-7.2
Cc1cccc(C(=O)NNC(=O)c2ccccc2C)c1,-17.9,-1.1,-9.7,-3.8,-5.6,.,.
COc1cc(C2CC(=O)Oc3c(C(CCN4CCN(c5ccccc5)CC4)c4ccc(N(C)C)cc4)c(OC)cc(OC)c32)cc(OC)c1OC (stereo not given),-0.6,15.2,4.4,31.6,17.1,.,.
N#CCC(=O)Nc1ccc(C(=O)Nc2ccc3c(c2)OCO3)cc1,-18.9,-17.2,.,11.6,-5.1,.,.
CCCCC(=O)Nc1cc(C(=O)NCCc2ccccc2)ccc1Cl,-0.4,-12.0,2.5,-1.0,-25.8,.,.
CC(C)=CCc1c(O)cc2c(=O)c3ccc(O)cc3oc2c1O,3.2,-23.8,6.3,9.4,15.2,.,.
CN1CCc2c(sc3c2C(=O)NC(c2ccccn2)N3)C1 (stereo not given),-34.5,23.3,17.1,-3.1,40.3*,9.4,3.2
Cc1cc(=O)n2c(C(=O)Nc3ccc(C)c(C)c3)c(C(=O)Nc3ccccc3)sc2n1,-7.8,-14.2,10.5,-39.8,53.2*,12.6,78.2*
NC(=O)CSc1nc2sc3c(c2c2ncnn12)CCCC3,-3.0,14.5,-3.5,1.8,37.6*,6.4,3.1
CCOc1ccccc1N(C(=O)c1ccco1)C(C(=O)NC1CCCC1)c1cccs1 (stereo not given),0.3,8.8,-6.5,21.9,-3.7,.,.
O=C1C(=C(c2ccccc2)c2ccccc2)Nc2ccccc21,-118.6,18.7,5.3,3.4,8.3,.,.
CCOC(=O)C1C(=O)CC(C)(O)C(C(=O)OCC)C1c1ccco1 (stereo not given),3.2,-3.5,-6.2,6.0,-3.0,.,.
Cc1ccc(C2CC(c3ccco3)n3nc(N)nc3N2)cc1 (stereo not given),8.3,-11.0,-6.9,33.9,1.1,.,.
CN(CC(=O)Nc1ccc(Cl)c(Cl)c1)CC(=O)Nc1ccc2c(c1)OCO2,9.6,13.0,.,13.9,+,-2.2,-6.9
COC(=O)/C(C#N)=C/c1c(N2CCN(c3ccccc3)CC2)nc2c(C)cccn2c1=O,-0.8,19.7,.,.,.,.,.
COc1ccc(NS(=O)(=O)c2ccc3c(c2)[C@H]2C=CC[C@H]2[C@@H](c2ccc(C(=O)O)cc2)N3)cc1,-3.4,7.9,9.5,33.3,35.2*,48.4*,6.8
SMILES,UBC13 polyUb,Apaf-1 inh,EBNA-1 inh,PREPL inhibitor,ZTA counter,ZTA inh confirm,EBNA-1 counter
CCc1nc(SCC(=O)Nc2nccs2)c2oc3ccccc3c2n1,-13.1,15.6,3.9,-2.7,41.9*,38.2*,16.3
COC(=O)c1ccc(CNC(=O)CNC(=O)c2sc3ccccc3c2Cl)cc1,-0.8,3.9,6.4,-4.8,83.0*,69.5*,15.6
O=C1C(=Cc2ccc(Br)o2)C(=O)c2ccccc21,.,.,1.6,-2.7,51.9*,50.7*,13.3
CCc1ccc(C(C)NC(=O)c2ccncc2)cc1 (stereo not given),-5.5,-14.9,-6.4,4.0,114.2*,-7.3,5.2
c1ccc(-n2ncc3c(N4CCN(c5ccccn5)CC4)nc(N4CCCCCC4)nc32)cc1,0.3,16.6,6.4,10.4,40.1*,0.8,-5.4
CCC(CC)C(=O)Nc1ccccc1-n1cccc1,1.4,7.8,-3.3,2.0,-19.2,.,.
O=C1c2cc(Cl)ccc2OC2(CCNCC2)C12CC(c1ccccc1)=NO2 (stereo not given),42.1,24.6,6.0,-12.8,-13.8,.,.
OCCN(CCO)c1ccc(C(c2ccc(Cl)cc2)c2ccc(N(CCO)CCO)cc2Cl)c(Cl)c1,-20.5,-9.5,-1.4,16.9,-2.9,.,.
O=C1C=C(Nc2ccccc2)C(=O)c2ccccc21,-151.7,17.1,-6.8,15.3,-11.2,.,.
O=C(Nc1csnn1)c1csnn1,4.9,2.6,-22.4,6.2,48.9*,-1.3,-0.7
CCCCCOc1ccc(CSC(=N)N)cc1[N+](=O)[O-],20.2,-15.2,-0.8,0.6,-7.0,.,.
COc1cc2nc(N(CCCN(C)C)C(=O)c3ccc(S(=O)(=O)N4CCc5ccccc54)cc3)sc2cc1OC,39.5,35.7,2.4,19.2,49.6*,55.7*,7.7
Cc1cc(=O)oc(C)c1C(=O)OCC(=O)c1ccc(Cl)cc1,1.6,4.2,-0.9,-2.6,35.9*,-6.2,-9.8
CCCCc1ccc(NC(=O)OC)cc1,9.2,0.3,1.6,-9.5,166.2*,0.1,2.9
COc1cccc(C2CC(c3cccc(OC)c3)n3nc(N)nc3N2)c1 (stereo not given),-1.4,-5.8,7.6,30.2,3.9,.,.
O=C1/C(=C\c2c(NCCOCCO)nc3ccccn3c2=O)SC(=S)N1Cc1ccco1,-78.9,1.5,2.5,-57.8,41.9*,24.1,7.1
CCn1cc(S(=O)(=O)c2ccc(C)cc2)c(=O)c2cc(F)c(N3CCN(C)CC3)cc21,8.8,6.7,1.7,3.4,8.2,.,.
CCC(Oc1ccccc1)C(=O)Nc1nc2ccccc2[nH]1 (stereo not given),1.2,4.9,-7.3,-10.3,37.5*,3.3,-1.4
CC1=CC(C)(C)Nc2ccccc21,8.7,-4.4,13.9,11.2,38.6*!,21.6,10.8
COc1ccc(Cn2c(SCc3ccc(C)cc3)nc3cc(OC)c(OC)cc3c2=N)cc1Cl,37.5,0.9,8.9,34.9,35.4*,11.7,23.5
CCN1CCN(Cc2ccc(NC(=O)c3cc(NC(=O)c4cc5cccc(OC)c5o4)cc(OC)c3)cc2C(F)(F)F)CC1,39.7,63.1*,6.3,-23.2,36.8*,9.5,-6.2
CCOC(=O)c1c(CSc2ccc(CC)cc2)oc2ccc(O)c(CN(C)C)c12,43.0,19.4,12.0,16.7,33.7*,4.2,0.6
Cc1cc(C(=O)O)ccc1-n1c(C)cc(C=C2C(=O)c3ccccc3C2=O)c1C,-46.1,15.6,-0.8,5.0,9.3,.,.
